Series [1] is described as follows: Stability of compound in PBS at pH 7.4 assessed as half life by LC-MS analysis. Type of series: physicochemical. The gist of the method: (§1)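 1000 ng/mL final (from 200 μg/mL D6-DMSO stock) in prewarmed matrix at 37 °C with continuous shaking, triplicate. Matrices: pH 6.5 or 7.4 phosphate buffer, 1 in 4 water-diluted Wistar Han lung homogenate (pH 6.8), or fresh rat blood. Timed aliquots quenched in MeCN with labetalol/reserpine internal standards. Half-life by MS, mean ± SD.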

The nature of series [2]: Stability of compound in PBS at pH 6.5 assessed as half life by LC-MS analysis. Type of series: physicochemical. The essentials:
as §1

The nature of series [3]: Stability in Crl Wistar Han rat blood at pH 7.2 assessed as half life by mass spectroscopic analysis. Type of series: ADME, tissue-based. The gist of the method: as §1
Series [4] is described as follows: Stability in Crl Wistar Han rat lung homogenate at pH 6.8 assessed as half life by mass spectroscopic analysis. Type of series: ADME, tissue-based. The gist of the method:
as §1

Series [5] in a line: Plasma concentration in Crl Sprague-Dawley rat at 0.2 mg/kg, IT measured at 3 to 24 hrs by LC-MS/MS analysis. The settings on record: in vivo, other, time 3-24 hrs. Type of series: ADME, organism-based. The essentials:
(§2)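 Male Sprague Dawley rats, n = 3 per time point, given a single intratracheal dose of 0.2 mg/kg at 1 mL/kg in 5% ethanol in pH 6.5 PBS. Serial blood into EDTA, centrifuged for plasma. At 24 h, lungs taken after CO2 euthanasia, rinsed, blotted, weighed, snap-frozen and homogenized. Methanol/acetonitrile protein precipitation with imipramine internal standard. Quantified by LC–MS/MS.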

Series [6] can be described thus: Plasma concentration in Crl Sprague-Dawley rat at 0.2 mg/kg, IT measured at 2 hrs by LC-MS/MS analysis. Type of series: ADME, organism-based. The gist of the method: as §2
Series [7] can be described thus: Drug metabolism in rat lung homogenate assessed as 1-(((R)-2-amino-3,3-dimethylbutanoyl)oxy)ethyl 4-(2-hydroxy-2,2-diphenylacetoxy)piperidine-1-carboxylate intermediate formation at 1500 ng/ml by MS/MS analysis. The series is classed as ADME, tissue-based. Conditions: tissue homogenate. The essentials:
(§3)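 Wistar Han rat lung homogenized, then diluted 1 in 4 by mass with water (pH 6.8). Incubated at nominal 1500 ng/mL, 37 °C. Breakdown followed over 1500 min by MS/MS against authenticated samples of prodrug, intermediate and parent.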

Series [8] in a line: Protein binding to Crl Wistar Han rat lung homogenate assessed as free fraction by mass spectroscopic analysis. The series is classed as ADME, tissue-based. The gist of the method: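 Rapid equilibrium dialysis of spiked 1 in 4 Wistar Han rat lung homogenate (1000 ng/mL) against pH 6.5 PBS, 4 h, 37 °C, orbital shaking. Recovery and time-0/240 matrix controls included. Samples matrix-matched 1:1, MeCN precipitation with labetalol/reserpine internal standards, MS quantification. Triplicate, mean ± SD.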

Series [9] is described as follows: Drug concentration in lung of Crl Sprague-Dawley rat at 0.2 mg/kg, IT measured at 24 hrs by LC-MS/MS analysis. The series is classed as ADME, organism-based. The settings on record: read-out: Ct. The essentials: as §2
Series [10] in a line: Plasma concentration in Crl Sprague-Dawley rat at 0.2 mg/kg, IT measured at 0.25 hrs by LC-MS/MS analysis. The series is classed as ADME, organism-based. The essentials:
as §2

A short description of series [11]: Drug metabolism in rat lung homogenate assessed as piperidin-4-yl-2-hydroxy-2,2-diphenylacetate formation at 1500 ng/ml by MS/MS analysis. The series is classed as ADME, tissue-based. Conditions: tissue homogenate. The gist of the method:
as §3

The nature of series [12]: Plasma concentration in Crl Sprague-Dawley rat at 0.2 mg/kg, IT measured at 0.5 hrs by LC-MS/MS analysis. The series is classed as ADME, organism-based. The gist of the method: as §2
A short description of series [13]: Plasma concentration in Crl Sprague-Dawley rat at 0.2 mg/kg, IT measured at 1 hr by LC-MS/MS analysis. Type of series: ADME, organism-based. The gist of the method: as §2
A short description of series [14]: Drug metabolism in rat lung homogenate assessed as 1-(((S)-2-Amino-3,3-dimethylbutanoyl)oxy)ethyl-4-(2-hydroxy-2,2-diphenylacetoxy)piperidine-1-carboxylate Hydrochloride intermediate formation at 1500 ng/ml by MS/MS analysis. The settings on record: tissue homogenate. The series is classed as ADME, tissue-based. The essentials:
as §3

Consider three compounds from ChEMBL document CHEMBL5131571, “Design, Synthesis, and Evaluation of Lung-Retentive Prodrugs for Extending the Lung Tissue Retention of Inhaled Drugs” (J Med Chem, 2022).

Consider `CC(OC(=O)C[C@@H](N)CCCCN)OC(=O)N1CCC(OC(=O)C(O)(c2ccccc2)c2ccccc2)CC1.Cl.Cl` (stereo not given in full), for which the half-life (usually the time in which the quantity being followed falls by half) in series [1] was 5.9 h; in series [2], 29.1 h; in series [3], 0.3 h; in series [4], 3.1 h.
The compound `CC(OC(=O)[C@H](NC(=O)[C@@H](N)CCCCN)C(C)(C)C)OC(=O)N1CCC(OC(=O)C(O)(c2ccccc2)c2ccccc2)CC1.Cl.Cl` (stereo not given in full) registered a Cp in series [5] of 1 ng/mL. This compound also yielded a concentration at 2 h in [6] of 1.25 ng/mL. The Drug metabolism entry is on record as “Metabolite_Notdetected” in series [7] and “Metabolite_Detected” in [11]. Moreover, in series [8], the unbound share (fraction unbound) (usually free concentration divided by total concentration) came to 0.005. Further, the concentration at 24 h in [9] was 20000 ng/mL. The compound further yielded a concentration at 0.25 h in series [10] of 2.03 ng/mL. In [12], this compound displayed a concentration at 0.5 h of 1.63 ng/mL. The concentration at 1 h in series [13] amounted to 2.1 ng/mL.
As for `CC(OC(=O)[C@@H](NC(=O)[C@@H](N)CCCCN)C(C)(C)C)OC(=O)N1CCC(OC(=O)C(O)(c2ccccc2)c2ccccc2)CC1.Cl.Cl` (stereo not given in full), the Drug metabolism result in [11] and in [14] was “Metabolite_Detected” in each case.
